{"data": "Results from different studies", "note": "Each line is one published result; the experiments were not run side by side."}
{"SMILES": "COc1cc(O)c2c(c1)C(=O)c1cc(C)cc(O)c1C2=O", "cell line": "HK-2", "effect on": "cell growth or viability", "technique": "MTT", "time": "24 h", "IC50": "> 500 µM"}
{"SMILES": "Clc1ccc2c(c1)N=C(N1CCNCC1)c1ccccc1N2", "cell line": "HN-6", "effect on": "cell growth or viability", "time": "72 h", "IC50": "> 20 µM"}
{"SMILES": "CCCCC/C=C\\C/C=C\\C/C=C\\C/C=C\\CCCC(=O)C(F)(F)F", "cell line": "MEL-JUSO", "effect on": "cell growth or viability", "technique": "MTS", "time": "72 h", "IC50": "22.8 µM"}
{"SMILES": "CC(C)C[C@H](NC(=O)[C@H](Cc1ccccc1)NC(=O)c1cnccn1)B(O)O", "cell line": "RERF-LC-Ad2", "effect on": "cell growth or viability", "technique": "ATP luminescence", "IC50": "0.022 µM"}
{"SMILES": "Clc1ccc(N2CCN(Cc3c[nH]c4ncccc34)CC2)cc1", "cell line": "HN-6", "effect on": "cell growth or viability", "time": "72 h", "IC50": "> 20 µM"}
{"SMILES": "COc1cc(Nc2nccc(-c3cnn4nc(OC)ccc34)n2)cc(C(F)(F)F)c1", "cell line": "A2058", "effect on": "cell growth or viability", "technique": "ATP luminescence", "IC50": "0.19 µM"}
{"SMILES": "COc1cccc2c1C(=O)c1c(O)c3c(c(O)c1C2=O)C[C@@](O)(C(=O)CO)C[C@@H]3O[C@H]1C[C@H](N)[C@H](O)[C@H](C)O1", "cell line": "KATO III", "effect on": "cell growth or viability", "technique": "MTT", "time": "48 h", "IC50": "0.71 µg/mL"}
{"SMILES": "O=C1Nc2ccc(Cl)cc2[C@@](C#CC2CC2)(C(F)(F)F)O1", "cell line": "HN-6", "effect on": "cell growth or viability", "time": "72 h", "IC50": "18.7 µM"}
{"SMILES": "C(=C\\c1c[nH]c2ccccc12)/c1ccc2ccccc2n1", "cell line": "MDA-MB-468", "effect on": "cell growth or viability", "technique": "MTT", "IC50": "11 µM"}
{"SMILES": "O=C(CNC(=O)c1cccc2ccccc12)Nc1ccccc1Oc1cccc(O)c1", "cell line": "SK-N-DZ", "effect on": "cell growth or viability", "IC50": "0.539 µM"}
{"SMILES": "O=C1NC(=NCc2cccs2)S/C1=C\\c1ccc2ncccc2c1", "cell line": "LOX IMVI", "effect on": "cell growth or viability", "IC50": "4.4 µM"}
{"SMILES": "CS(=O)(=Nc1ccc(Br)cc1)c1c[nH]c2ccccc12 (centres unmarked)", "cell line": "C4-2", "effect on": "cell growth or viability", "technique": "MTT", "time": "48 h", "IC50": "> 40 µM"}
{"SMILES": "O=C(c1cc(Cc2n[nH]c(=O)c3ccccc23)ccc1F)N1CCN(C(=O)C2CC2)CC1", "cell line": "KATO III", "effect on": "colony formation", "IC50": "2.43 µM"}
{"SMILES": "CC1(C)CC[C@]2(C(=O)O)CC[C@]3(C)C(=CC[C@@H]4[C@@]5(C)CC[C@H](O)C(C)(C)[C@@H]5CC[C@]43C)[C@@H]2C1", "cell line": "SGC-7901", "effect on": "cell growth or viability", "technique": "MTT", "time": "48 h", "IC50": "52.7 µM"}
{"SMILES": "CC(C)C(=O)SCCCCCCC(=O)Nc1nc(-c2ccccc2)cs1", "cell line": "HN-6", "effect on": "cell growth or viability", "time": "72 h", "IC50": "5.9 µM"}
{"SMILES": "COc1ccc(-c2nc(C(=O)Nc3nnc(-c4cc5ccccc5[nH]4)s3)cc3c2[nH]c2ccccc23)cc1", "cell line": "BEAS-2B", "effect on": "cell growth or viability", "technique": "MTT", "time": "72 h", "IC50": "71.2 µM"}
{"SMILES": "C=C(C)C(=O)Nc1ccc(-c2c(-c3ccc(Oc4nccc(C)n4)c(F)c3)c3c(N)ncnc3n2C)cc1", "cell line": "KATO III", "effect on": "cell growth or viability", "technique": "ATP luminescence", "time": "96 h", "IC50": "0.00129 µM"}
{"SMILES": "COC(=O)CN=c1scc(-c2ccccc2)n1-c1ccccc1", "cell line": "Panc 02.03", "effect on": "cell growth or viability", "technique": "MTT", "time": "72 h", "IC50": "81.5 µM"}
{"SMILES": "CC(C)(C)C1=CC(=NNC(=O)c2cccnc2)C=C(C(C)(C)C)C1=O", "cell line": "human Fibroblast", "effect on": "cell growth or viability", "technique": "resazurin", "time": "24 h", "IC50": "> 100 µM"}
{"SMILES": "COc1cccc2c1C(=O)c1c(O)c3c(c(O)c1C2=O)C[C@@](O)(C(=O)CO)C[C@@H]3O[C@H]1C[C@H](N)[C@H](O)[C@H](C)O1", "cell line": "SGC-7901", "effect on": "cell growth or viability", "technique": "MTT", "time": "48 h", "IC50": "0.13 µM"}
{"SMILES": "CC(C)=CCC[C@](C)(O)[C@H]1CC[C@]2(C)[C@@H]1[C@H](O)C[C@@H]1[C@@]3(C)CC[C@H](O[C@@H]4O[C@H](CO)[C@@H](O)[C@H](O)[C@H]4O[C@@H]4O[C@H](CO)[C@@H](O)[C@H](O)[C@H]4O)C(C)(C)[C@@H]3CC[C@]12C", "cell line": "BEAS-2B", "effect on": "cell growth or viability", "technique": "MTT", "time": "72 h", "IC50": "> 100 µM"}
{"SMILES": "Nc1c2c(nc3ccccc13)CCCC2O (centres unmarked)", "cell line": "HN-6", "effect on": "cell growth or viability", "time": "72 h", "IC50": "> 20 µM"}
{"SMILES": "Nc1ccc(Cl)c[n+]1[Pt-2]([Cl])([Cl])[n+]1cc(Cl)ccc1N", "cell line": "BEAS-2B", "effect on": "cell growth or viability", "technique": "MTT", "time": "48 h", "IC50": "6.33 µM"}
{"SMILES": "COc1cc2nc(N3CCN(C(=O)c4ccco4)[C@H]4CCCC[C@H]43)nc(N)c2cc1OC (racemic)", "cell line": "HN-6", "effect on": "cell growth or viability", "time": "72 h", "IC50": "15.6 µM"}
{"SMILES": "CCN1C(=O)N(c2c(F)c(OC)cc(OC)c2F)Cc2cnc3[nH]c(CN4CCOCC4)cc3c21", "cell line": "RT-112", "effect on": "cell growth or viability", "technique": "ATP luminescence", "time": "96 h", "IC50": "0.00522 µM"}
{"SMILES": "O=C1c2cccc(O)c2C(=O)c2c(O)cc(CO)cc21", "cell line": "HK-2", "effect on": "cell growth or viability", "technique": "MTT", "time": "24 h", "IC50": "> 500 µM"}
{"SMILES": "CCN1CCN(c2ccc(Nc3cc(N(C)C(=O)Nc4c(Cl)c(OC)cc(OC)c4Cl)ncn3)cc2)CC1", "cell line": "KATO III", "effect on": "cell growth or viability", "technique": "ATP luminescence", "time": "96 h", "IC50": "0.00222 µM"}
{"SMILES": "O=C(CNC(=O)c1cccc2ccccc12)Nc1ccccc1Oc1ccc(O)cc1", "cell line": "SK-N-DZ", "effect on": "cell growth or viability", "IC50": "0.467 µM"}
{"SMILES": "COc1ccc(CCN(C)CCc2ccc(OC)c(OC)c2)cc1OC", "cell line": "HN-6", "effect on": "cell growth or viability", "time": "72 h", "IC50": "> 20 µM"}
{"SMILES": "COc1ccc2[nH]cc(C(=O)C(=O)CCCc3c[nH]c4ccccc34)c2c1", "cell line": "C4-2", "effect on": "cell growth or viability", "technique": "MTT", "IC50": "> 100 µM"}
{"SMILES": "Cc1c[nH]c(/C=C2\\C(=O)Nc3ccccc32)c1CCC(=O)O", "cell line": "RT-112", "effect on": "cell growth or viability", "technique": "MTT", "time": "5 days", "IC50": "6 µM"}
{"SMILES": "COC(=O)CN=c1scc(-c2ccccc2)n1-c1ccccc1C", "cell line": "Panc 02.03", "effect on": "cell growth or viability", "technique": "MTT", "time": "72 h", "IC50": "> 100 µM"}
{"SMILES": "Cc1cc(O)c2c(c1)C(=O)c1cccc(O)c1C2=O", "cell line": "HK-2", "effect on": "cell growth or viability", "technique": "MTT", "time": "24 h", "IC50": "> 500 µM"}
{"SMILES": "COc1cccc2c1C(=O)c1c(O)c3c(c(O)c1C2=O)C[C@@](O)(C(=O)CO)C[C@@H]3O[C@H]1C[C@H](N)[C@H](O)[C@H](C)O1", "cell line": "A2058", "effect on": "cell growth or viability", "technique": "WST-1", "time": "72 h", "IC50": "0.04 µM"}
{"SMILES": "CC(=O)CC(c1ccccc1)c1c(O)c2ccccc2oc1=O (centres unmarked)", "cell line": "HN-6", "effect on": "cell growth or viability", "time": "72 h", "IC50": "> 20 µM"}
{"SMILES": "CC(C)(C)C1=CC(=NNC(=O)C2CCCCC2)C=C(C(C)(C)C)C1=O", "cell line": "human Fibroblast", "effect on": "cell growth or viability", "technique": "resazurin", "time": "24 h", "IC50": "> 100 µM"}
{"SMILES": "CN1CCN(c2ccc3nc(-c4c(N)c5c(F)cccc5[nH]c4=O)[nH]c3c2)CC1", "cell line": "RT-112", "effect on": "cell growth or viability", "technique": "MTT", "time": "5 days", "IC50": "0.2 µM"}
{"SMILES": "O=C(NCCc1c[nH]c2ccccc12)C(=O)c1c[nH]c2ccc(F)cc12", "cell line": "C4-2", "effect on": "cell growth or viability", "technique": "MTT", "IC50": "> 100 µM"}
